Measurements taken from ChEMBL document CHEMBL1127616, “Synthesis, structural characterization, and antitumor properties of a novel class of large-ring platinum(II) chelate complexes incorporating the cis-1,4-diaminocyclohexane ligand in a unique locked boat conformation” (J Med Chem, 1994).

Tests used:
Assay type in all cases: functional, organism-based
[1] = system: L1210; experiment: Tested for in vivo weight change against murine L1210 leukemia at the dose of 1.5 mg/kg per injection in experiment 1; settings: Mus musculus
In short: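 Leukemia life-span assays used CD2F1 (Balb/c × DBA/2F1) mice weighing 18–22 g. Cells were inoculated IP on day 0, and compounds in 0.9% saline were given IP, dosed by average cage weight. Weight change is the difference in mean group weight between the last and first treatment days.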

[2] = system: Mus musculus; experiment: Tested for the ratio of number of survivors / total number after 60 days at the dose of 3.7 mg/kg per injection against murine leukemia P388 experiment 2
In short: (§1)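 CD2F1 (Balb/c × DBA/2F1) mice, 18–22 g, randomized and inoculated IP with counted leukemia cells on day 0, then re-randomized. Three IP treatments, dissolved in 0.9% saline and dosed on average cage weight, with dose in mg/kg per injection across a full toxic-to-ineffective range. Median life span and %T/C were recorded. Survivors at 60 days were counted as cured and excluded from %T/C.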

[3] = system: L1210; experiment: Tested for the ratio of number of survivors / total number after 60 days at the dose of 6.0 mg/kg per injection against murine L1210 Pt-resistant leukemia; settings: Mus musculus; in short: as §1

| Substance | Weight change [1] [g] | Survivors [2] | Survivors [3] |
| --- | --- | --- | --- |
| [Pt(cis-1,4-dach)CL2] | 0.6 | 0 | – |
| CISPLATIN | – | – | 0 |
